According to ChEMBL document CHEMBL1795205, “The new 5- or 6-azapyrimidine and cyanuric acid derivatives of l-ascorbic acid bearing the free C-5 hydroxy or C-4 amino group at the ethylenic spacer: CD-spectral absolute configuration determination and biological activity evaluations” (Eur J Med Chem, 2011):
Activity calls are given as the source filed them. No cut-off for these calls is given here.

Columns and labels:
HeLa [1] = assay: Cytostatic activity against human HeLa cells assessed as inhibition of cell proliferation after 72 hrs by MTT assay; assay type: functional, cell-based
Procedure, shortened: (§1)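 Monolayer cells grown in DMEM with 10% FBS were seeded on day 0 at 3000–6000 cells/well, set by each line's doubling time. Agents were added the next step in five 10-fold dilutions (0.01–100) for 72 h, with DMSO ≤0.1% and a solvent control. MTT absorbance was converted to percentage growth versus untreated wells on the same plate. Where all PGs exceeded 50, the top concentration was reported as ">". ANOVA/Tukey, p<0.05.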

HeLa [2] = assay: Induction of cell cycle arrest in human HeLa cells assessed as accumulation at S phase at 1 uM after 48 hrs by flow cytometry relative to control; assay type: functional
Procedure, shortened: (§2)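 Cells were seeded at 3×10⁵ per well in 6-well plates and treated after overnight incubation for 24 and 48 h. They were trypsinized, washed three times in PBS, fixed in cold ethanol and stored at −20 °C. Pellets were washed twice in PBS and treated with RNase A at 37 °C for 15 min, then stained with PI for 30 min in the dark. DNA content was measured by flow cytometry.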

SW-620 [3] = assay: Induction of cell cycle arrest in human SW620 cells assessed as accumulation at G1 phase at 5 uM after 24 hrs by flow cytometry (reference value: 51.6 +/- 0.07%); assay type: functional
HeLa [4] = assay: Induction of apoptosis in human HeLa cells at 1 to 5 uM after 24 to 48 hrs by annexin V/PI staining; assay type: functional, cell-based
Procedure, shortened: (§3)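 Cells were seeded on slides, incubated 24 h, then exposed to compound for 24 and 48 h. They were washed with PBS and binding buffer, incubated with annexin-V for 10 min, washed with binding buffer, and stained with PI.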

HeLa [5] = assay: Induction of cell cycle arrest in human HeLa cells assessed as accumulation at S phase at 1 uM after 24 hrs by flow cytometry relative to control; assay type: functional; procedure, shortened: as §2
MIA PaCa-2 [6] = assay: Induction of cell cycle arrest in human MIAPaCa2 cells assessed as accumulation at S phase at 1 uM after 48 hrs by flow cytometry (reference value: 46 +/- 8.13%); assay type: functional
SW-620 [7] = assay: Induction of cell cycle arrest in human SW620 cells assessed as accumulation at subG1 phase at 1 uM after 24 hrs by flow cytometry (reference value: 0.37 +/- 0.36%); assay type: functional
WI-38 = assay: Cytotoxicity against human WI38 cells assessed as inhibition of cell proliferation after 72 hrs by MTT assay; assay type: cell-based; details: WI-38, 72 h; procedure, shortened: as §1
MIA PaCa-2 [8] = assay: Induction of cell cycle arrest in human MIAPaCa2 cells assessed as accumulation at G1 phase at 1 uM after 48 hrs by flow cytometry (reference value: 44.7 +/- 7.21%); assay type: functional
MIA PaCa-2 [9] = assay: Induction of apoptosis in human MIAPaCa2 cells at 1 to 5 uM after 24 to 48 hrs by annexin V-/PI staining
HeLa [10] = assay: Induction of cell cycle arrest in human HeLa cells assessed as accumulation at G2/M phase at 1 uM after 24 hrs by flow cytometry relative to control; assay type: functional; procedure, shortened: as §2
SW-620 [11] = assay: Induction of cell cycle arrest in human SW620 cells assessed as accumulation at subG1 phase at 1 uM after 48 hrs by flow cytometry (reference value: 0.18 +/- 0.036%); assay type: functional
SW-620 [12] = assay: Induction of cell cycle arrest in human SW620 cells assessed as accumulation at S phase at 1 uM after 24 hrs by flow cytometry (reference value: 37.7 +/- 0.01%); assay type: functional
HeLa [13] = assay: Induction of cell cycle arrest in human HeLa cells assessed as accumulation at G1 phase at 1 uM after 48 hrs by flow cytometry relative to control; assay type: functional; procedure, shortened: as §2
MIA PaCa-2 [14] = assay: Induction of cell cycle arrest in human MIAPaCa2 cells assessed as accumulation at G1 phase at 5 uM after 48 hrs by flow cytometry (reference value: 44.7 +/- 7.21%); assay type: functional
HeLa [15] = assay: Induction of cell cycle arrest in human HeLa cells assessed as accumulation at G1 phase at 1 uM after 24 hrs by flow cytometry relative to control; assay type: functional; procedure, shortened: as §2
HepG2 = assay: Cytostatic activity against human HepG2 cells assessed as inhibition of cell proliferation after 72 hrs by MTT assay; assay type: functional, cell-based; details: HepG2, 72 h; procedure, shortened: as §1
MIA PaCa-2 [16] = assay: Induction of cell cycle arrest in human MIAPaCa2 cells assessed as accumulation at G2/M phase at 1 uM after 48 hrs by flow cytometry (reference value: 9.35 +/- 0.92%); assay type: functional
MIA PaCa-2 [17] = assay: Induction of cell cycle arrest in human MIAPaCa2 cells assessed as accumulation at G1 phase at 5 uM after 24 hrs by flow cytometry (reference value: 55.4 +/- 0.01%); assay type: functional
HeLa [18] = assay: Induction of cell cycle arrest in human HeLa cells assessed as accumulation at subG1 phase at 5 uM after 24 hrs by flow cytometry relative to control; assay type: functional; procedure, shortened: as §2
SW-620 [19] = assay: Induction of cell cycle arrest in human SW620 cells assessed as accumulation at subG1 phase at 5 uM after 24 hrs by flow cytometry (reference value: 0.37 +/- 0.36%); assay type: functional
SW-620 [20] = assay: Induction of cell cycle arrest in human SW620 cells assessed as accumulation at G1 phase at 1 uM after 48 hrs by flow cytometry (reference value: 46.6 +/- 4.88%); assay type: functional
SW-620 [21] = assay: Induction of cell cycle arrest in human SW620 cells assessed as accumulation at G2/M phase at 5 uM after 24 hrs by flow cytometry (reference value: 10.7 +/- 0.07%); assay type: functional
HeLa [22] = assay: Induction of cell cycle arrest in human HeLa cells assessed as accumulation at S phase at 5 uM after 24 hrs by flow cytometry relative to control; assay type: functional; procedure, shortened: as §2
MCF7 = assay: Cytostatic activity against human MCF7 cells assessed as inhibition of cell proliferation after 72 hrs by MTT assay; assay type: functional, cell-based; details: MCF7, 72 h; procedure, shortened: as §1
HeLa [23] = assay: Induction of cell cycle arrest in human HeLa cells assessed as accumulation at subG1 phase at 5 uM after 48 hrs by flow cytometry relative to control; assay type: functional; procedure, shortened: as §2
MIA PaCa-2 [24] = assay: Induction of cell cycle arrest in human MIAPaCa2 cells assessed as accumulation at G2/M phase at 5 uM after 24 hrs by flow cytometry (reference value: 10.3 +/- 0.07%); assay type: functional
HeLa [25] = assay: Induction of cell cycle arrest in human HeLa cells assessed as accumulation at G1 phase at 5 uM after 48 hrs by flow cytometry relative to control; assay type: functional; procedure, shortened: as §2
SW-620 [26] = assay: Induction of cell cycle arrest in human SW620 cells assessed as accumulation at G2/M phase at 5 uM after 48 hrs by flow cytometry (reference value: 11.9 +/- 2.33%); assay type: functional
SW-620 [27] = assay: Induction of cell cycle arrest in human SW620 cells assessed as accumulation at G2/M phase at 1 uM after 48 hrs by flow cytometry (reference value: 11.9 +/- 2.33%); assay type: functional
HeLa [28] = assay: Induction of cell cycle arrest in human HeLa cells assessed as accumulation at subG1 phase at 1 uM after 48 hrs by flow cytometry relative to control; assay type: functional; procedure, shortened: as §2
SW-620 [29] = assay: Induction of apoptosis in human SW620 cells at 1 to 5 uM after 24 to 48 hrs by annexin V/PI staining; assay type: functional, cell-based; procedure, shortened: as §3

Molecule Nc1ncn(C/C=C2\OC(=O)C(OCc3ccccc3)=C2OCc2ccccc2)c(=O)n1 has an IC50 (HeLa [1]) of 5.91 µM, an Activity (HeLa [2]) of 65.6% and an Activity (SW-620 [3]) of 24.1%. The Activity (HeLa [4]) was “inactive”, the Activity (HeLa [5]) was 58.8% and the Activity (MIA PaCa-2 [6]) was 64.2%. For the same molecule, the Activity (SW-620 [7]) was 0.56%, the IC50 (WI-38) was 4.67 µM and the Activity (MIA PaCa-2 [8]) was 22.9%. The Activity (MIA PaCa-2 [9]) was “inactive”, the Activity (HeLa [10]) was 11.9% and the Activity (SW-620 [11]) was 0.05%. It also gave an Activity (SW-620 [12]) of 50.5%, an Activity (HeLa [13]) of 20.1% and an Activity (MIA PaCa-2 [14]) of 29%. It also gave an Activity (HeLa [15]) of 29.4%, an IC50 (HepG2) of 2.72 µM and an Activity (MIA PaCa-2 [16]) of 12.9%. For the same molecule, the Activity (MIA PaCa-2 [17]) was 35.6%, the Activity (HeLa [18]) was 0% and the Activity (SW-620 [19]) was 0.2%. The Activity (SW-620 [20]) was 23.2%, the Activity (SW-620 [21]) was 17.7% and the Activity (HeLa [22]) was 72.1%. It also gave an IC50 (MCF7) of 3.49 µM, an Activity (HeLa [23]) of 0.23% and an Activity (MIA PaCa-2 [24]) of 7.05%. For the same molecule, the Activity (HeLa [25]) was 23.9%, the Activity (SW-620 [26]) was 9.2% and the Activity (SW-620 [27]) was 17.9%. For the same molecule, the Activity (HeLa [28]) was 0.02% and the Activity (SW-620 [29]) was “inactive”.
